Measurements as given in publication PMC9282716 (Cell reports, 2022).
Where two headings read alike, the source gives them in different places. Blank lines part the entries; values can stand above or below the molecule they belong to.

Key:
[1] = system: EP2-deleted SK-N-AS cells; experiment: TR-FRET cAMP assay in EP2 knockout SK-N-AS cell lines; type: cell-based, human; settings: read-out: PGE2 EC50 for cAMP
Method in brief: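 EP2-knockout SK-N-AS lines were made with lentiCRISPRv2 sgRNAs, selected with puromycin (2 µg/mL) and verified by sequencing. […] After lysis with cAMP-d2 and anti-cAMP cryptate and 1 h at RT, TR-FRET was read (ex 340 nm; em 665/590 nm), n = 4. EC50 came from concentration–response curves.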

Hs68 cells = experiment: TR-FRET cAMP assay in normal fibroblast cell line Hs68; type: cell-based, human; settings: 10 μM agonist, Hs68 fibroblasts
EP2 receptor [2] = biological target: T1, EP2 receptor (Homo sapiens, UniProt P43116); experiment: cell-based; type: cell-based
EP2 receptor [3] = biological target: T1, EP2 receptor; experiment: Cell-based TR-FRET cAMP assay in BE

T1 sequence (P43116 whole entry): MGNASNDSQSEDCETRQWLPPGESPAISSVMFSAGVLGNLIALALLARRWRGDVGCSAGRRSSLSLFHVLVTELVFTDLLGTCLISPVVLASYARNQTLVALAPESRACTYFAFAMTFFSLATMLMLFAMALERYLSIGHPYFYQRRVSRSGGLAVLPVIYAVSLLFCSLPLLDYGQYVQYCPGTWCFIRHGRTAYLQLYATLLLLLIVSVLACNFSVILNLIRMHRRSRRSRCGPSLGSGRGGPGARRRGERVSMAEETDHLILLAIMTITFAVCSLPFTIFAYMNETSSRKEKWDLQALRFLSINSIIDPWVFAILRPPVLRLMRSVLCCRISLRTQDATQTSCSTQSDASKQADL

EC50 ([1]; Homo sapiens, SK-N-AS): > 10000 nM
EC50 ([1]; EP2 KO2 SK-N-AS cell line): > 10000 nM
Structure (SMILES): CCCCC[C@H](O)/C=C/[C@H]1[C@H](O)CC(=O)[C@@H]1C/C=C\CCCC(=O)O [PGE2, Prostaglandin E2]

Structure (SMILES): O=C1CC[C@H](/C=C/[C@@H](O)Cc2ccccc2)N1CCCCCCc1nn[nH]n1 [CAY10598]
cAMP production (Hs68 cells): more cAMP production than EP2 agonist butaprost and PGE2

IC50, inhibition of PGE2-induced cAMP production (EP2 receptor [2]): no effect
Structure (SMILES): CCOc1c2c(c(OCC)c3ccccc13)C(=O)N(c1ccc(CC(=O)NS(=O)(=O)c3ccccc3)cc1)C2 [GW627368X]

EC50 (EP2 receptor [2]; agonist EC50 for cAMP induction, SK-N-AS cells, n = 4): 170 nM
EC50 (EP2 receptor [3]): 470 nM
Structure (SMILES): CCCC1([C@H](O)C/C=C/[C@H]2[C@H](O)CC(=O)[C@@H]2CCCCCCC(=O)OC)CCC1 [butaprost]
